For data set [1], the system named is Raji. Briefly: Induction of apoptosis in human Raji cells assessed as early apoptotic cells at 1 uM measured after 48 hrs by Annexin V-FITC staining based flow cytometry (reference value: 2.12 to 2.15 %). Type of data set: functional.
Data set [2] relates to Raji. Briefly: Induction of apoptosis in human Raji cells assessed as necrotic cells at 0.25 uM measured after 48 hrs by Annexin V-FITC staining based flow cytometry (reference value: 0.12 to 0.15 %). Type of data set: functional.
In data set [3] the test system is Raji. Briefly: Induction of apoptosis in human Raji cells assessed as necrotic cells at 1 uM measured after 48 hrs by Annexin V-FITC staining based flow cytometry (reference value: 0.12 to 0.15 %). Type of data set: functional.
For the next data set, the system named is A-375. Briefly: Antiproliferative activity against human A375 cells assessed as reduction in cell viability measured after 48 hrs by MTT assay. Type of data set: functional, cell-based.
In data set [4] the test system is Raji. Briefly: Cell cycle arrest in human Raji cells assessed as accumulation at S phase at 0.5 uM measured after 24 hrs by propidium iodide/RNase staining based flow cytometry (reference value: 52%). Type of data set: functional.
Data set [5] has as its system Raji. Briefly: Induction of ROS generation in human Raji cells assessed as increase in ROS level measured after 24 hrs by DHE dye based fluorescence microplate reader assay. Type of data set: functional, cell-based. In a few lines:
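Raji cells treated 24 h, harvested, stained with 10 μM DHE in pre-warmed PBS for 15 min in the dark. Fluorescence read on a plate reader at ex 510/em 600 nm. Mean ± SD.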

The test system of data set [6] is Raji. Kind of data set: Induction of mitochondrial membrane potential loss in human Raji cells measured after 48 hrs by TMRM staining based fluorescence assay. Type of data set: functional, cell-based. In a few lines: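 Raji cells treated 48 h (CCCP as positive control), washed in PBS. Incubated with TMRM at 100 nM final for 15 min at 37 °C, fluorescence read at ex 510/em 580 nm. Mean ± SD.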

Another data set relates to MCF7. Briefly: Antiproliferative activity against human MCF7 cells assessed as reduction in cell viability measured after 48 hrs by MTT assay. Type of data set: functional, cell-based.
The test system of data set [7] is Raji. Kind of data set: Antiproliferative activity against human Raji cells assessed as inhibition of cell proliferation at 0.156 to 1.250 uM measured after 48 hrs in presence of uridine by MTT assay. Type of data set: functional, cell-based. In a few lines:
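Raji cells (ATCC; 10% FBS medium, 37 °C, 5% CO2) seeded at 2-10 × 10^3 cells/well, grown 24 h, then exposed to compound with or without uridine (500 μM) for 48 h. MTT added for 2-4 h; formazan dissolved in 20% acidified SDS overnight; absorbance read at 570 nm. Mean ± SD.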

For data set [8], the system named is Raji. Briefly: Induction of apoptosis in human Raji cells assessed as live cells at 1 uM measured after 48 hrs by Annexin V-FITC staining based flow cytometry (reference value: 96.46 to 96.71 %). Type of data set: functional.
Data set [9] relates to Raji. Briefly: Induction of apoptosis in human Raji cells assessed as live cells at 0.5 uM measured after 48 hrs by Annexin V-FITC staining based flow cytometry (reference value: 96.46 to 96.71 %). Type of data set: functional.
The subject of the next data set is HCT-116. Briefly: Antiproliferative activity against human HCT116 cells assessed as reduction in cell viability measured after 48 hrs by MTT assay. Type of data set: functional, cell-based.
A further data set concerns A549. Briefly: Antiproliferative activity against human A549 cells assessed as reduction in cell viability measured after 48 hrs by MTT assay. Type of data set: functional, cell-based.
Another data set concerns HeLa. Kind of data set: Antiproliferative activity against human HeLa cells assessed as reduction in cell viability measured after 48 hrs by MTT assay. Type of data set: functional, cell-based.
The subject of data set [10] is Raji. Briefly: Induction of apoptosis in human Raji cells assessed as early apoptotic cells at 0.25 uM measured after 48 hrs by Annexin V-FITC staining based flow cytometry (reference value: 2.12 to 2.15 %). Type of data set: functional.
Data set [11] in a line: Solubility of the compound in PBS. Type of data set: physicochemical.
The target of data set [12] is Dihydroorotate dehydrogenase (quinone), mitochondrial (Homo sapiens, UniProt Q02127). Briefly: Inhibition of human DHODH using dihydroorotate as substrate and CoQ10 as co-substrate preincubated for 30 mins followed by substrate addition by DCIP coupled microplate reader assay.
Chain of Dihydroorotate dehydrogenase (quinone), mitochondrial (Q02127 whole entry): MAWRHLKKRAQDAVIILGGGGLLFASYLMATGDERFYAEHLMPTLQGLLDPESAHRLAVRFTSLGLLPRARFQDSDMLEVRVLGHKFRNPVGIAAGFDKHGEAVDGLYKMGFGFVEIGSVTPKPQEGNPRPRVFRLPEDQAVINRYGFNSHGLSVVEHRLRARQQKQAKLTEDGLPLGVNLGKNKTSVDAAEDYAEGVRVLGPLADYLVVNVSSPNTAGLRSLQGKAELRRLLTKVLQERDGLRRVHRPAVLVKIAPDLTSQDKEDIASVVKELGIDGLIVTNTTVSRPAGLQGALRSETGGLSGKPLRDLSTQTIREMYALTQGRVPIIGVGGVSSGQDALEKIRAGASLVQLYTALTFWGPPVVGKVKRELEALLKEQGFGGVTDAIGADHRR
Data set [13] deals with Raji. Briefly: Induction of apoptosis in human Raji cells assessed as live cells at 0.25 uM measured after 48 hrs by Annexin V-FITC staining based flow cytometry (reference value: 96.46 to 96.71 %). Type of data set: functional.
In data set [14] the test system is Raji. Kind of data set: Induction of apoptosis in human Raji cells assessed as necrotic cells at 0.5 uM measured after 48 hrs by Annexin V-FITC staining based flow cytometry (reference value: 0.12 to 0.15 %). Type of data set: functional.
The subject of the next data set is K562. Kind of data set: Antiproliferative activity against human K562 cells assessed as reduction in cell viability measured after 48 hrs by MTT assay. Type of data set: functional, cell-based.
The subject of a further data set is NAMALVA. Briefly: Antiproliferative activity against human NAMALWA cells assessed as reduction in cell viability measured after 48 hrs by MTT assay. Type of data set: functional, cell-based.
Data set [15] has as its system Raji. Briefly: Antiproliferative activity against human Raji cells assessed as reduction in cell viability measured after 48 hrs by MTT assay. Type of data set: functional, cell-based.
Data set [16] concerns Raji. Kind of data set: Induction of apoptosis in human Raji cells assessed as early apoptotic cells at 0.5 uM measured after 48 hrs by Annexin V-FITC staining based flow cytometry (reference value: 2.12 to 2.15 %). Type of data set: functional.
Data set [17] has as its system Raji. Kind of data set: Antitumor activity against human Raji cells xenografted in NOD-SCID nude mouse assessed as tumor growth inhibition at 10 mg/kg/day, po administered 6 days a week for 3 weeks relative to control. Type of data set: functional. The essentials:
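Nude mice given 1 × 10^7 Raji cells s.c. in serum-free medium plus basement membrane matrix. Randomized at 100–200 mm3 tumour volume (n = 6 per group). Oral dosing 6 days/week for 3 weeks. Vehicles: 30 mg/kg/d in 5% NMP/95% PEG400, 10 mg/kg/d in 30% PEG300/70% saline. Volume = ab²/2 every 3 days. TGI from treated vs control volume change, initial to final day.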

Data set [18] can be described thus: Stability of the compound in pH 1 to 7.4 buffer assessed as decrease in compound concentration at 0.01 mg/ml measured up to 24 hrs by LC-MS analysis. Type of data set: physicochemical. The settings on record: read-out: Drug degradation. The essentials: (§1)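 Compound at 0.01 mg/mL final in buffer containing 10% acetonitrile at pH 1.0, 4.5, 6.6, 7.4 or 9.0. Held at 37 °C, sampled at 0, 2, 4, 6, 8, 10, 12 and 24 h. Remaining compound by LC-MS.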

The nature of data set [19]: Toxicity in NOD-SCID nude mouse xenografted with human Raji cells assessed as induction of liver damage at 10 mg/kg/day, po administered 6 days a week for 3 weeks and measured post last dose by H and E staining based light microscopic analysis. The settings on record: in vivo.
Data set [20] is described as follows: Stability of the compound in pH 9 buffer assessed as decrease in compound concentration at 0.01 mg/ml measured up to 24 hrs by LC-MS analysis. Type of data set: physicochemical. To be noted: read-out: Drug degradation. In a few lines:
as §1

A short description of data set [21]: Toxicity in NOD-SCID nude mouse xenografted with human Raji cells assessed as body weight loss at 30 mg/kg/day, po administered 6 days a week for 3 weeks and measured every 3 days during compound dosing. Type of data set: organism-based. To be noted: in vivo, 10 mg/kg, in the assay text read “10 mg/kg/day” for “30 mg/kg/day”.

The record followed here is ChEMBL document CHEMBL4616673 (J Med Chem, 2020).

pIC50: −log10 of the molar value. ≈ marks a conversion by molar mass, not a printed value. Calls of active or inactive are those of the source. No cut-off for these calls is given here. Bounds are passed on as bounds.

Turning to `COc1cccc(-c2c(F)cc(-n3nnc4c3C(=O)c3ccccc3C4=O)cc2F)c1`, the Activity was 4.24% in the data set on Raji [1]; 0.5% in the data set on Raji [2]; 0.39% in the data set with Raji [3]; 77.98% with Raji [4]; “Dose-dependent effect” with Raji [5]; “Dose-dependent effect” with Raji [6]. For the same compound, the Activity in the data set with Raji [8] was 90.1%; with Raji [9] it was 91.11%; in the data set on Raji [10] it was 3.58%; with Raji [13], 91.81%; in the data set with Raji [14], 0.36%; in the data set on Raji [16], 3.43%. Also, the pIC50 with A-375 (Homo sapiens, A-375, 48 h) was 7.40; in the data set with MCF7 (Homo sapiens, MCF7, 48 h) it was under 5.00; in the data set with HCT-116 (Homo sapiens, HCT-116, 48 h) it was 6.22; in the data set with A549 (Homo sapiens, A549, 48 h), 5.65; in the data set with HeLa (Homo sapiens, HeLa, 48 h), under 5.00; in data set [12] it was 8.05. Also, the negative-log IC50 (pIC50) in the data set with K562 (Homo sapiens, K562, 48 h) was 6.47; with NAMALVA (Homo sapiens, NAMALVA, 48 h), 5.98; in the data set on Raji [15] (Homo sapiens, Raji, 48 h), 6.32. Further, in the data set with Raji [7], the inhibition entry was “inactive”. For the same compound, in [11], the concentration in solution (solubility) was 21.4 µg/mL (≈ 51.3 µM).
Turning to `Cc1c(-c2ccc(-c3ccccc3F)cc2)nc2ccc(F)cc2c1C(=O)O` [BREQUINAR], the Activity in the data set with Raji [1] was 2.48%; in the data set with Raji [2], 0.27%; in the data set on Raji [3] it was 0.41%; in [19], “Toxic”; with Raji [8], 92.06%; in the data set with Raji [9] it was 91.85%. In addition, the Activity result in data set [21] is “Toxic”; in the data set with Raji [10], 2.42%; in the data set on Raji [13] it was 93.68%; in the data set on Raji [14], 0.27%; with Raji [16], 3.56%. Further, the negative logarithm of the IC50 (pIC50) in the data set on A-375 (a-375) is 6.23; in the data set on MCF7 (mcf7) it was under 5.00; in the data set on HCT-116 (hct-116), 5.39; in the data set with A549 (a549), 5.39; in the data set with HeLa (hela) it was under 5.00; in the data set with K562 (k562), 6.27. Besides, the pIC50 in the data set with NAMALVA (namalva) was under 5.00; with Raji [15] (raji), 5.64. Besides, the TGI in the data set with Raji [17] is reported as 74%. In addition, the degraded at 24 h, 0.01 mg/ml was 6.3 to 12.1% in data set [18] and 75.4% in [20]. The compound further returned a solubility in [11] of 75.2 µg/mL (≈ 200 µM).
